B2AR ag: beta2AR agonists driving receptor internalization, primary screen, cell-based, FAP fluorogen, flow cytometry; response, % (concentration not given with the values); actives 0.43% (n = 340,000); Am2.2-beta2AR cells; Beta-2 adrenergic receptor (Homo sapiens), P07550;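 active = response above a set limit, near 3 SD of response in nonfluorescent compounds, cut at about 42% in these data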
UHRF1 MBD2 ctr: UHRF1 methylated DNA binding inhibitors, primary screen, counter-screen for MBD2 inhibitor project, biochemical, TR-FRET, human UHRF1, single concentration | E3 ubiquitin-protein ligase UHRF1 (Homo sapiens), Q96T88 | actives 0.75% (n = 370,000) | AID 687016, 2013 | UHRF1 binding to methylated oligo | inhibition, % at 4.4 µM; in the data active = inhibition above about 21%;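 also: UHRF1 SRA domain binding a hemimethylated CpG hairpin DNA probe; 0% = median of test compound wells and 100% = reference inhibitor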
MBD2 DNA inh: inhibitors of MBD2 binding to methylated DNA, primary screen, biochemical, TR-FRET, DNA-binding domain, human; Methyl-CpG-binding domain protein 2 (Homo sapiens), Q9UBB5; MBD2 binding to methylated oligonucleotide; inhibition, % at 4.4 µM; actives 0.31% (n = 370,000); AID 686964, 2013; in the data active = inhibition above about 13%
Target sequence (Q9UBB5 whole entry, looked up, the tested form may be a part): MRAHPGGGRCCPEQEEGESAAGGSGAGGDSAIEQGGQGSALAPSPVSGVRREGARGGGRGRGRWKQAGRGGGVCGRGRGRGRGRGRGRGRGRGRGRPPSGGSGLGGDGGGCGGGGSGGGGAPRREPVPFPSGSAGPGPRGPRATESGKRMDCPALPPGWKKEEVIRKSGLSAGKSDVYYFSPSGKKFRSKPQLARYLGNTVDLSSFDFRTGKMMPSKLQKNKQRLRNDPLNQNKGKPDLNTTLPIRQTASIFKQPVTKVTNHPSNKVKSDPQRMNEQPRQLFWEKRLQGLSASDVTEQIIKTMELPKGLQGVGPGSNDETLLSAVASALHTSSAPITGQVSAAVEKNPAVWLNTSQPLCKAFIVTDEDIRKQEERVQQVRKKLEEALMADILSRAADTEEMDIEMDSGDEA
Rin1 Abl inh: inhibitors of Rin1-Abl protein binding, primary screen, biochemical, TR-FRET; Tyrosine-protein kinase ABL1 (Homo sapiens) + Ras and Rab interactor 1 (Homo sapiens), …; inhibition, % at 7.35 µM; actives 0.4% (n = 360,000); AID 588664, 2011; in the data active = inhibition above about 5%, passing the limit was not always enough
Arr AP2 block: inhibitors of beta-arrestin/AP2 binding, primary screen, biochemical, GPCR trafficking, flow cytometry; beta-arrestin 1 C-terminal peptide binding to AP2 beta2-adaptin appendage (human); FITC-arrestin peptide / GST-AP2 beads; AP2 beta2 appendage carries R879A mutation; inhibition, % at 10 µM; actives 0.31% (n = 340,000); AID 504490, 2011;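 active = inhibition above a set limit, near 3 SD of compounds lacking own fluorescence, cut at about 54% in these data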;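 also: plate controls were DMSO wells for no effect and 5 µM unlabelled arrestin peptide for full effect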
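Test system: GST-tagged AP2 beta2-adaptin appendage (R879A) on 4 µm glutathione beads; also added: fluorescein-tagged arrestin peptide at 50 nM final; timing: 12 min plus 1 h, RT; signal: flow cytometry, FL1 (488/535 nm); read-out: percent drop in bead-associated FITC signal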
ABHD5 PLIN5 PPI: ABHD5-PLIN5 interaction inhibitors, primary screen, cell lysate, split luciferase complementation, luminescence; Perilipin-5 (Homo sapiens) + 1-acylglycerol-3-phosphate O-acyltransferase ABHD5 (Homo …; Split G. princeps luciferase complementation, 4 h; inhibition, % at 4 µM; actives 0.78% (n = 360,000); AID 602281, 2012;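 active = inhibition above the mean inhibition across every tested compound plus 3 SD, cut at about 22% in these data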;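 also: 0% = DMSO only wells and the 100% control is not disclosed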
Rin1-Abl confirm: Rin1-Abl binding inhibitor retest, confirmation, biochemical, TR-FRET; inhibition, % at 7.35 µM; actives 49% (n = 1,300); purified proteins; AID 602124, 2011; shares compounds with Rin1 Abl inh
GFP quencher: GFP fluorescence inhibitors and quenchers, artefact control for Rin1-Abl interaction inhibitor project, biochemical | inhibition, % at 6.75 µM | inhibitors/quenchers counterscreen | actives 8.5% (n = 1,300) | shares compounds with Rin1 Abl inh;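 also: ABL1-eGFP fusion protein alone without its partner RIN1-SBP; 0% = protein with vehicle and 100% = wells lacking protein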
GFP quench DR: GFP fluorescence inhibitors and quenchers, dose response, artefact control for Rin1-Abl interaction inhibitor project, biochemical | shares compounds with Rin1 Abl inh | GFP fluorescence interference/quenching counterscreen | IC50, µM | 230 tested, under 10 active; call rule not given here;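 also: ABL1-eGFP fusion protein alone without its RIN1 binding partner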
* marks the source's active call; other numbers are inactive results; . = no result shown. Only some compounds are listed: those with a hit (about 2.5% of all), similar ones and a draw of the others. Rule as the data show it, unless noted: active = inhibition above about 6.5%; inactive = the rest.

SMILES	B2AR ag	UHRF1 MBD2 ctr	MBD2 DNA inh	Rin1 Abl inh	Arr AP2 block	ABHD5 PLIN5 PPI	Rin1-Abl confirm	GFP quencher	others
FC(F)(F)c1cccc(OCc2nnc3n2CCC3)c1	-2	1	3	-4	-11	-4	.	.
Cc1cccc(OCc2nnc3n2CCCCC3)c1	-2	0	-5	8.0*	10	5	-2	-2
Cc1c(NC(=O)CSc2ncccn2)c(=O)n(-c2ccccc2)n1C	-1	-1	3	5.4*	-1	8	2	-1
CC(C)C(=O)N1CC[C@H]2[C@H](CCCN2Cc2cc(F)cc(F)c2)C1	.	0	-2	.	.	.	.	.
CCCCCCSc1ccc([C@@H]2[C@H]3C(=O)N(C)C(=O)[C@H]3[C@]3(C(=O)OC)CCCCN23)cc1	5	0	6	10*	-1	1	-2	-1
O=C(NCCN1C(=O)C2C3C=CC(C3)C2C1=O)c1cc(F)cc(F)c1 (stereo not drawn)	.	1	-2	.	.	.	.	.
Cc1cc(C)c(CN2CCN(CCCn3ccc(NC(=O)OCc4ccccc4)nc3=O)CC2)c(C)c1	13	0	0	7.9*	2	0	8.0*	2
O=c1cc(-c2ccc(O)c(O)c2)oc2cc(O)c([C@@H]3O[C@H](CO)[C@@H](O)[C@H](O)[C@H]3O)c(O)c12	17	-4	-4	22*	19	0	28*	10*
CN1C/C(=C/c2ccncc2)C(=O)/C(=C/c2ccncc2)C1	7	0	5	-1	5	1	.	.
CCOC(=O)CCCCC(=O)c1[nH]c(=O)[nH]c1CSc1nnc2c3ccccc3n(C(C)C)c2n1	23	2	-6	53*	7	0	68*	1	GFP quench DR=>68
COc1cccc(-c2cc3nc(-c4ccco4)cc(N4CCN(C(C)=O)CC4)n3n2)c1	.	-4	-6	.	.	.	.	.
CCN(CC)C(=O)CSc1nc(COc2ccccc2)nc2ccccc12	-1	2	0	42*	16	5	37*	0
O=[N+]([O-])c1cccc(COc2ccccc2CN2CCCCC2)c1	5	-4	-7	-4	10	6	.	.
C=CCN1[C@H](CO)[C@H](c2ccccc2)[C@@H]1C#N	.	1	0	.	.	.	.	.
CCOC(=O)N1CCN(CCC(=O)Nc2ccc(Br)c(C)c2)CC1	0	2	0	8.9*	7	0	11*	2
O=C1CC=Nc2ccc([N+](=O)[O-])cc21	.	-1	3	15*	.	4	-2	-1
CCOC(=O)Cn1cc(CN2C(C(=O)OC)CN(Cc3ccc(F)cc3)CCS2(=O)=O)nn1 (stereo not drawn)	.	14	4	.	.	.	.	.
CCOCc1nnc(NC(=O)c2c(OC)cccc2OC)s1	0	-1	1	22*	3	0	24*	0	GFP quench DR=>67
COc1ccc(C(c2oc(CO)cc(=O)c2O)c2oc(CO)cc(=O)c2O)cc1	-9	0	0	16*	5	-2	11*	2
Cc1ccc(C(=O)NCc2ccncc2)cc1S(=O)(=O)Nc1cccc(C)c1C	9	-1	-2	15*	30	9	-1	-3
Nc1c(C(=O)NCc2ccc3c(c2)OCO3)nnn1Cc1cccc(F)c1	0	4	1	8.4*	-8	1	10*	-2
O=C1CNC(=O)N1CC(O)Cn1c2ccccc2c2ccccc21 (stereo not drawn)	0	-3	0	24*	-6	6	28*	-1	GFP quench DR=>67
O=C(CN1C(=O)C2C3C=CC(C3)C2C1=O)Nc1ccc(C(=O)O)cc1 (stereo not drawn)	-1	-3	-3	-1	-7	-3	.	.
COc1ccc(CN2C(=O)CN(S(C)(=O)=O)CC2(C)C(=O)NC(C)C)cc1OC (stereo not drawn)	.	18	5	.	.	4	.	.
O=C(Nc1ccccc1)n1ccc2ccc(-c3ccc4cc[nH]c4c3)cc21	.	-2	1	.	.	.	.	.
SMILES	B2AR ag	UHRF1 MBD2 ctr	MBD2 DNA inh	Rin1 Abl inh	Arr AP2 block	ABHD5 PLIN5 PPI	Rin1-Abl confirm	GFP quencher	others
Nn1c(SCC(=O)Nc2nccs2)nnc1-c1cc(-c2ccc(Cl)cc2)n[nH]1	.	-2	-1	.	.	.	.	.
O=C(NC1CCCCC1)c1cccnc1C(=O)O	-1	2	-4	5.9*	-4	0	2	0
COc1cnc(-c2ccccn2)nc1Oc1ccccc1Cl	9	0	0	-6	-7	4	.	.
O=C(O)CC(CCc1ccccc1)OC1OC(CO)C(O)C(O)C1O (stereo not drawn)	-2	15	12	30*	19	6	26*	3	GFP quench DR=>68
C=C1C(=O)O[C@@]23[C@H]1CC[C@@H](C)[C@@H]2CC[C@@]1(C)O[C@@H]31	16	.	.	-1	22	13	.	.
O=C(CN1C(=O)CSc2cc(S(=O)(=O)N3CCCCCC3)ccc21)NCCc1ccccc1	-2	1	3	6.1*	2	0	-2	0
CCCN(C(=O)C1CCCN(c2ncnc3c2nc2n3CCCCC2)C1)c1ccc(F)cc1 (stereo not drawn)	2	1	-3	8.5*	18	1	-2	-1
O=C(Nc1ccn(CCCN2CCC(N3CCOCC3)CC2)c(=O)n1)OCc1ccccc1	.	-1	-1	11*	.	6	6.9*	-1
COc1cccc(OC)c1NC(=O)OC1CCC12CCC(c1ccccc1)CC2 (stereo not drawn)	.	0	3	.	.	.	.	.
COc1cnc(-c2ccccn2)nc1Oc1ccc(Cl)cc1	-10	-1	-3	6.8*	10	2	6	1
CCN(CC)S(=O)(=O)c1cccc(C(=O)N/N=C/c2ccc(O)c(O)c2O)c1	22	-8	3	18*	34	-13	15*	11*
CC(NC(=O)c1cc2c(=O)n(C)c3ccccc3c2n1C)c1ccc2c(c1)OCCO2 (stereo not drawn)	2	-1	-3	7.6*	18	-1	11*	-2
